ChEMBL document CHEMBL1144062, “A new tyrosine kinase inhibitor from the marine brown alga Stypopodium zonale” (J Nat Prod, 1999)
Calls of active or inactive are those of the source. No cut-off for these calls is given here.

Experiments:
[1] = tested on: Mycotypha microspora; assay: Antifungal activity against Mycotypha microspora at 50 ug/disk; assay type: functional
How it was run: (§1)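 Agar diffusion assay: 50 µg of compound applied per filter disk on seeded agar. The read-out is the inhibition zone, measured in mm from the edge of the filter disk.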

[2] = tested on: Fusarium oxysporum; assay: Antifungal activity against Fusarium oxysporum at 50 ug/disk; assay type: functional; how it was run: as §1
[3] = molecular target: Tyrosine-protein kinase Lck (Homo sapiens, UniProt P06239); assay: Inhibition of tyrosine kinase p56-lck
[4] = tested on: Escherichia coli; assay: Antibacterial activity against Escherichia coli at 50 ug/disk; assay type: functional; settings: for zone of inhibition at 50 µg/disc: read-out: IZ; how it was run: as §1
[5] = tested on: Priestia megaterium; assay: Antibacterial activity against Bacillus megaterium at 50 ug/disk; assay type: functional; settings: for zone of inhibition at 50 µg/disc: read-out: IZ; how it was run: as §1
[6] = tested on: Microbotryum violaceum; assay: Antifungal activity against Ustilago violacea at 50 ug/disk; assay type: functional; how it was run: as §1
[7] = molecular target: Human immunodeficiency virus type 1 reverse transcriptase (Human immunodeficiency virus 1) (UniProt Q72547); assay: Inhibition of HIV1 RT
[8] = tested on: Aspergillus pseudoglaucus; assay: Antifungal activity against Eurotium repens at 50 ug/disk; assay type: functional; settings: for zone of inhibition at 50 µg/disc: read-out: IZ; how it was run: as §1
[9] = tested on: [Chlorella] fusca; assay: Antialgal activity against Chlorella fusca at 50 ug/disk; assay type: functional; settings: Scenedesmus fuscus; for zone of inhibition at 50 µg/disc: read-out: IZ; how it was run: as §1

Row | SMILES | Activity [1] | Activity [2] | IC50 [3] | zone of inhibition at 50 µg/disc [4] | zone of inhibition at 50 µg/disc [5] | Activity [6] | Activity [7] | Activity [8] | Activity [9] | zone of inhibition at 50 µg/disc [9] | zone of inhibition at 50 µg/disc ([1]; read-out: IZ) | zone of inhibition at 50 µg/disc ([2]; read-out: IZ) | zone of inhibition at 50 µg/disc ([6]; read-out: IZ) | zone of inhibition at 50 µg/disc [8] | Activity [3] | Activity [4] | Activity [5]
1 | CC1=CC(=O)C=C(C[C@]2(C)[C@H]3CCC(=C(C)C)[C@@H](CCC(=O)O)[C@]3(C)CC[C@H]2C)C1=O [STYPOQUINONIC ACID] | inactive | inactive | 187 µM | 1 mm | 1 mm | inactive | inactive | inactive | inactive | – | – | – | – | – | – | – | –
2 | COc1cc(C)c(O)c(C[C@]2(C)[C@H]3CCC(=C(C)C)[C@@H](CCC(=O)O)[C@]3(C)CC[C@H]2C)c1 [ATOMARIC ACID] | inactive | inactive | 208 µM | 1 mm | 1 mm | inactive | inactive | inactive | – | 5 mm | – | – | – | – | – | – | –
3 | Clc1ccc(COC(Cn2ccnc2)c2ccc(Cl)cc2Cl)c(Cl)c1 (stereo unspecified) [MICONAZOLE] | – | – | – | – | – | – | – | – | – | 4 mm | 5 mm | 3 mm | 32 mm | 20 mm | – | – | –
4 | CCOC(=O)c1ccccc1C(=O)OCC [DIETHYL PHTHALATE] | – | – | – | – | 10 mm | – | – | – | – | 13 mm | – | – | – | – | – | – | –
5 | Cc1cc(O)cc2c1O[C@@]1(C)CC[C@@H]3[C@@]4(C)CC[C@H](O)C(C)(C)[C@@H]4CC[C@@]3(C)[C@@H]1C2 [TAONDIOL] | – | – | – | – | – | – | inactive | – | inactive | – | – | – | – | 2 mm | inactive | inactive | inactive
